Laboratory results taken from ChEMBL document CHEMBL1131093, “ATP-Citrate lyase as a target for hypolipidemic intervention. 2. Synthesis and evaluation of (3R,5S)-omega-substituted-3-carboxy-3, 5-dihydroxyalkanoic acids and their gamma-lactone prodrugs as inhibitors of the enzyme in vitro and in vivo” (J Med Chem, 1998).

molecular target: T1, ATP-citrate synthase (Rattus norvegicus, UniProt P16638); assay: Inhibitory activity was tested against ATP-Citrate Lyase (ACL) enzyme in rat
T1 sequence (P16638 whole entry): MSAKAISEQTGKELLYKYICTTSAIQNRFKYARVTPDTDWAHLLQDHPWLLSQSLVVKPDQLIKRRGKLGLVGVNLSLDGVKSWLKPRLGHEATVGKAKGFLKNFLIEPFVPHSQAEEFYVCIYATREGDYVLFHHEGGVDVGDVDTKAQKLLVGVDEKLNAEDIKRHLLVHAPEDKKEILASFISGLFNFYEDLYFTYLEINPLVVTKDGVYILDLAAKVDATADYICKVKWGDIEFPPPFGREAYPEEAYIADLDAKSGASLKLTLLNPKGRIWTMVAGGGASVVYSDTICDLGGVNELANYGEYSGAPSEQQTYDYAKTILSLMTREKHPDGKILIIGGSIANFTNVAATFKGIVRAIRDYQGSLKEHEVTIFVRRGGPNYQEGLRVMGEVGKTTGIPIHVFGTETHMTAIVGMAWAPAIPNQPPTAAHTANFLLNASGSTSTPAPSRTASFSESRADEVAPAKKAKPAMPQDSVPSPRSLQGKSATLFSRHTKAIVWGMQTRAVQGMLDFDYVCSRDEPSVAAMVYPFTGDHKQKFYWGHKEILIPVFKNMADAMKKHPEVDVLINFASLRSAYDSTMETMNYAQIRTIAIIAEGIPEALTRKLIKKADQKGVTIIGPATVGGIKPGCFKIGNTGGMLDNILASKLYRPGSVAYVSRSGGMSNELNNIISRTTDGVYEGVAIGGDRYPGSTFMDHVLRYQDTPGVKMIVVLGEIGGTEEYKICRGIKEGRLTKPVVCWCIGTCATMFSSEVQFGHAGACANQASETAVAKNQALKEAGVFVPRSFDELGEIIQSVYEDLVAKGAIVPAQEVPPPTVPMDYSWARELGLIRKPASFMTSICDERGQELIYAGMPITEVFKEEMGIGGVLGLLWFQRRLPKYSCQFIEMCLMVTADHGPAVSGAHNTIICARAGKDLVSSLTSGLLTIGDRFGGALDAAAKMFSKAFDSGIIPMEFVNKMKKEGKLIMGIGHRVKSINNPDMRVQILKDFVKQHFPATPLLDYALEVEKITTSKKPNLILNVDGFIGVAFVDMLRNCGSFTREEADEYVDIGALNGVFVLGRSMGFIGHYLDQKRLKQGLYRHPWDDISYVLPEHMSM

Point of comparison: O=C(O)C[C@@](O)(CCCCCCCCc1ccc(Cl)cc1Cl)C(=O)O, Ki 2900 nM. Against it:
- N[C@H](C(=O)O)[C@@](O)(CC(=O)O)C(=O)O — 3.8-fold higher, 11000 nM

molecular target: T1, ATP-citrate synthase; assay: Inhibitory activity was tested against rat ATP-Citrate Lyase (ACL) enzyme

Point of comparison: O=C(O)C[C@@](O)(C[C@H](O)CCCCCCc1ccc(Cl)cc1Cl)C(=O)O (stereo in doubt; (+)-45), Ki 700 nM. Against it:
- O=C(O)C[C@@](O)(C[C@H](O)CCCCCCc1ccc(Cl)cc1Cl)C(=O)O (stereo in doubt; (-)-45) — the same, 700 nM
- O=C(O)C[C@@](O)(CC(=O)CCCCCCc1ccc(Cl)cc1Cl)C(=O)O — 1.7-fold higher, 1200 nM

molecular target: T2, ATP-citrate synthase (Homo sapiens) (UniProt P53396); assay: Inhibitory activity was tested against human recombinant ATP-Citrate Lyase (ACL) enzyme at 100 uM
T2 sequence (whole entry): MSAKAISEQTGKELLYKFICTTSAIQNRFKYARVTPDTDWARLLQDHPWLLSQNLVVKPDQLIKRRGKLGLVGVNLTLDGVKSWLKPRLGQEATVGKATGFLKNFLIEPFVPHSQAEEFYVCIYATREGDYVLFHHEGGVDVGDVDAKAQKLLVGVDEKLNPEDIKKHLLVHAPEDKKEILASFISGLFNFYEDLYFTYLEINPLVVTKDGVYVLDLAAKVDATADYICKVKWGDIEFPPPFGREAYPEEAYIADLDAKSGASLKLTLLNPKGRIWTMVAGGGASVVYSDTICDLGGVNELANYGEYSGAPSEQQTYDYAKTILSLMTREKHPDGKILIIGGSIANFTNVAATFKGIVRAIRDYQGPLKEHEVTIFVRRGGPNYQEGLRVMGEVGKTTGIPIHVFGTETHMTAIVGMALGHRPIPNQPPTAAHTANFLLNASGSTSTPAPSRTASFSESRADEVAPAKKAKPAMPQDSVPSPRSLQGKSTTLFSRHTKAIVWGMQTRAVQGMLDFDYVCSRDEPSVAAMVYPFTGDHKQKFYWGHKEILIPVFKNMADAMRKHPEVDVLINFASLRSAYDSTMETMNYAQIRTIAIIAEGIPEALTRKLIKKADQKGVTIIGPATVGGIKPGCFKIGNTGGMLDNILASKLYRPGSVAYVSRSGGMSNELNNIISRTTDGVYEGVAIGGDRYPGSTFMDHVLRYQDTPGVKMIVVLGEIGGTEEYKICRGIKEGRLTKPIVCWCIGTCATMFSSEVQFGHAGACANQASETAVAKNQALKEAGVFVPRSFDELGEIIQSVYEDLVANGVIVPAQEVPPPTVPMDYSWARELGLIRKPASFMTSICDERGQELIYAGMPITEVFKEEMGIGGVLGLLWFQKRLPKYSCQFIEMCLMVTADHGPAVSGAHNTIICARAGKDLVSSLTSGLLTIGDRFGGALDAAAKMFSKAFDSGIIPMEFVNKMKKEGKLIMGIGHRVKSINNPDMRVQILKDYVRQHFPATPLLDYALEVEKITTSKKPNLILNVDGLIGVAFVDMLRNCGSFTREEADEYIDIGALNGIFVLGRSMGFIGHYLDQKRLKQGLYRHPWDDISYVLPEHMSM

Point of comparison: Cc1ccc(C)n1-c1cc(Cl)ccc1CCCCCC[C@@H](O)C[C@](O)(CC(=O)O)C(=O)O, inhibition 67%. Against it:
- O=C(O)C[C@@](O)(C[C@H](O)CCCCCCc1ccc(Cl)cc1O)C(=O)O — lower, 24%

molecular target: T3, ATP-citrate synthase (Homo sapiens, UniProt P53396); assay: Inhibitory activity against human recombinant ATP-Citrate Lyase (ACL) enzyme
T3 sequence (P53396 whole entry): T2 sequence (whole entry)
Procedure, shortened: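 Human recombinant ATP-citrate lyase was used. Lactone intermediates were hydrolysed with aqueous NaOH to the hydroxy acid before being added to the enzyme buffer mix. Potency was reported as the reversible Ki.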

Point of comparison: O=C(O)C[C@@](O)(C[C@H](O)CCCCCCc1ccc(Cl)cc1Cl)C(=O)O (stereo in doubt; (+)-45), Ki 880 nM. Against it:
- O=C(O)C[C@@](O)(C[C@@H](O)CCCCCCc1ccc(Cl)cc1Cl)C(=O)O — 2.3-fold higher, 2000 nM
- O=C(O)C[C@@](O)(C[C@H](O)CCCCCCn1ccc2cc(Cl)ccc21)C(=O)O — 3.6-fold higher, 3200 nM
- O=C(O)[C@@H](O)[C@@](O)(C[C@H](O)CCCCCCc1ccc(Cl)cc1Cl)C(=O)O — within 1.5-fold, 620 nM
- O=C(O)C[C@@](O)(C[C@H](O)CCCCCn1c2ccccc2c2cc(Cl)ccc21)C(=O)O — within 1.5-fold, 710 nM
- O=C(O)C[C@@](O)(C[C@H](O)CCCCCCc1ccc(Cl)cc1-c1ccc(F)cc1)C(=O)O — 3.1-fold higher, 2700 nM
- Cc1cc2cc(Cl)ccc2n1CCCCC[C@@H](O)C[C@](O)(CC(=O)O)C(=O)O — 15-fold higher, 13000 nM
- O=C(O)C[C@@](O)(C[C@H](O)CCCCCCc1ccc(Cl)cc1-n1cccc1)C(=O)O — 4.4-fold higher, 3900 nM
- O=C(O)C[C@@](O)(C[C@H](O)CCCCCCc1ccc(Cl)cc1Cl)C(=O)O (stereo in doubt; (-)-45) — within 1.5-fold, 770 nM
- O=C(O)[C@H](O)[C@@](O)(C[C@H](O)CCCCCCc1ccc(Cl)cc1Cl)C(=O)O — 1.6-fold lower, 550 nM
- Cc1cn(-c2cc(Cl)ccc2CCCCCC[C@@H](O)C[C@](O)(CC(=O)O)C(=O)O)cc1C (stereo in doubt; 58) — 2.9-fold lower, 300 nM
- O=C(O)C[C@@](O)(C[C@H](O)CCCCCCc1ccc(Cl)cc1-c1ccccc1)C(=O)O — within 1.5-fold, 750 nM
- COc1cc(Cl)ccc1CCCCCC[C@@H](O)C[C@](O)(CC(=O)O)C(=O)O — 22-fold higher, 19000 nM
- O=C(O)C[C@](O)(C(=O)O)[C@@H](O)CCCCCCCc1ccc(Cl)cc1Cl — 6.5-fold higher, 5700 nM
- Cc1cn(-c2cc(Cl)ccc2CCCCCC[C@@H](O)C[C@](O)(CC(=O)O)C(=O)O)cc1C (stereo in doubt; (+)-58) — 1.5-fold lower, 580 nM
- O=C(O)C[C@@](O)(C[C@H](O)CCCCCCc1ccc(Cl)cc1-c1ccc(Cl)cc1Cl)C(=O)O — 24-fold higher, 21000 nM
